Only some compounds are listed: those with a hit (about 1.7% of all), similar ones and a draw of the others.
VIM-2 inh – VIM-2 metallo-beta-lactamase inhibitors, primary screen, biochemical, epi-absorbance readout, Pseudomonas aeruginosa enzyme. purified VIM-2, nitrocefin hydrolysis, epi-absorbance fluorescence. inhibition, % at 5.6 µM. 290,000 compounds, 0.89% hits. AID 1527, 2009;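 active = inhibition above the mean of all tested compounds plus 3 SD, cutoff set per screening run, cut at about 7.5% in these data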;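 note: red hydrolysis product quenches plate fluorescence so inhibitors raise well fluorescence; 0% = enzyme with DMSO and 100% = DMSO without enzyme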
Neddylation inh – inhibitors of cullin neddylation, primary screen, biochemical, TR-FRET, uHTS, NAE and Ubc12. AID 651699, 2012. 360,000 compounds, 0.58% hits. NEDD8-conjugating enzyme Ubc12 (Homo sapiens) + NEDD8-activating enzyme E1 regulatory …. calls only at 25 µM; in the data active = inhibition above about 36%
IMP-1 inh – IMP-1 metallo-beta-lactamase inhibitors, primary screen, biochemical, epi-absorbance readout, Pseudomonas aeruginosa enzyme | metallo-beta-lactamase IMP-1 (Pseudomonas aeruginosa) | inhibition, % at 5.6 µM | 290,000 compounds, 0.45% hits | AID 1556, 2009 | purified IMP-1, nitrocefin hydrolysis, epi-absorbance fluorescence;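 active = inhibition above the mean plus 3 SD of all compounds in the same screening run, cut at about 4.5% in these data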;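 note: 0% = IMP-1 with DMSO and 100% = DMSO wells lacking enzyme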
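assay system = purified recombinant IMP-1 metallo-beta-lactamase enzyme | schedule = 15 min preincubation plus 25 min reaction at 25 °C | signal = Epi-absorbance fluorescence, 480 nm excitation, 530 nm emission | read-out basis = percent inhibition from optical density relative to buffer-blank wells | controls = IMP-1 with DMSO as 0%, enzyme-free DMSO as 100%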
procasp3 activ – activators of human procaspase-3 D3A mutant, primary screen, biochemical, absorbance, PC-3 D3A mutant, single concentration; Caspase-3 (Homo sapiens), P42574; recombinant procaspase-3 D3A, Ac-DEVD-pNA absorbance 405 nm; activation, % at 8.5 µM; 330,000 compounds, 0.11% hits; AID 463141, 2010;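 active = activation above the mean of all tested compounds plus 3 SD, cut at about 21% in these data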;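 note: 0% = DMSO alone and 100% = DMSO wells spiked with extra 5 µM PC-3 D3A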
Target sequence (P42574 whole entry D9A/D28A/D175A): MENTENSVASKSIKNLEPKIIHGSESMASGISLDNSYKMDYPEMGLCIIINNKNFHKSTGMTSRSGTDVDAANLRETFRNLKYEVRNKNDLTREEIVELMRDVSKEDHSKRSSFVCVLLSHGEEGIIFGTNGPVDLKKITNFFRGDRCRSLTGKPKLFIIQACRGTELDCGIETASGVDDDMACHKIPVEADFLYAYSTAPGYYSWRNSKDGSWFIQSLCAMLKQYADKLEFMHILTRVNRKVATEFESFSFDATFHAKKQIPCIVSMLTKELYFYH
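Assay system – Procaspase-3 D3A mutant · Benchmarks – DMSO low control, extra-enzyme high control · Technique – 405 nm absorbance of p-nitroaniline, reads at 0 and 120 min · Doses – 8.5 µM nominal · Measure – % activation between DMSO and enzyme-spiked controls · Also added – Ac-DEVD-pNA chromogenic peptide substrate · Schedule – 1 h compound preincubation, 2 h substrate hydrolysis at 25 °C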
proCasp7 act – procaspase-7 activators, primary screen, counter-screen for procaspase-3 activator project, biochemical, absorbance, HTS, human. recombinant procaspase-7, Ac-DEVD-pNA absorbance 405 nm; D23A/D198A/D206A triple mutant, cannot self-cleave; scale: DMSO 0, 5 µM enzyme 100. activation, % at 8.5 µM. 330,000 compounds, 0.093% hits. Caspase-7 (Homo sapiens), P55210;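 active = percent activation above the screen-wide mean plus 3 SD, cut at about 25% in these data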
Target sequence (P55210 whole entry D23A/D198A/D206A): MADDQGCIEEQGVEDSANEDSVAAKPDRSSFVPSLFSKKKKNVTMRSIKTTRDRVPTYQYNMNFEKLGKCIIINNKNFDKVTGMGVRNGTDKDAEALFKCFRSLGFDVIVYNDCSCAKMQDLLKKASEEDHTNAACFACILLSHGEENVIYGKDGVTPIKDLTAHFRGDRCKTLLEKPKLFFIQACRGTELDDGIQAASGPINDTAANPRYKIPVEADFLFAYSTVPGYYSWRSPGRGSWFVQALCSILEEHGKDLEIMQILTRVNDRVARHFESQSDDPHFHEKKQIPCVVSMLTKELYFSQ
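Detection: p-Nitroaniline absorbance at 405 nm, read at 0 and 120 min; system: Uncleavable procaspase-7 mutant enzyme; evaluation: % activation from two-timepoint absorbance difference, scaled to controls; times: 1 h enzyme–compound preincubation and 2 h substrate reaction, both 25 °C; buffer or medium: Zinc-free HEPES pH 7.4 with 300 mM NaCl, 0.01% Triton X-100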
PolyA inhibitor – polyadenylation inhibitors in yeast reporter cells, primary screen, luminescence, S. cerevisiae. S. cerevisiae SKY197-pL101 polyadenylation reporter, beta-gal luminescence; efflux-impaired pdr1/pdr3 knockout yeast; score 100 = 6 SD above DMSO. activity score, % at 12 µM. 300,000 compounds, 0.02% hits. AID 1875, 2009;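 active = lowest replicate activity score at least 50, where 100 means six control SD above control mean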;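 note: yeast exposed to compound for 9 h at 30 °C; higher score means more reporter readthrough which indicates perturbed polyadenylation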
Starred values were filed as active, the others as inactive; i = inactive; . = no result given; + = active, no number.

SMILES	VIM-2 inh	Neddylation inh	IMP-1 inh	procasp3 activ	proCasp7 act	PolyA inhibitor
COc1ccc(C)cc1-n1c(SCC(=O)NCC2CCCO2)nc2c([nH]c3ccccc32)c1=O (stereo unspecified)	-1	i	0	1	2	-6
COC(=O)C1=CN(c2ccc(OC)cc2)C=C(C(=O)OC)C1c1cc(OC)c(OC)cc1OC	1	+	-1	2	9	-14
N#CC(C#N)=C1NC(N)=C(C#N)C(c2ccccc2)=C1C#N	-2	i	23*	-6	-11	-1
Cn1cc(Cl)c(-c2n[nH]c(=S)n2-c2ccc(F)cc2)n1	11*	i	-1	-6	-10	13
COc1ccc(OC)c(NC(=O)CCCc2ccccc2)c1	-1	i	-1	10	-7	-12
Cn1c(C(=O)N2CCCCCC2)cc2c(=O)n(C)c3ccccc3c21	8.2*	i	-2	-1	4	7
CCCN(CCC)CCNC(=O)c1cc2c(=O)n(C)c3ccccc3c2n1C	22*	+	-4	7	4	-20
COc1ccc(C(=O)CC2OC(=O)c3ccccc32)cc1OC (stereo unspecified)	0	i	4.9*	1	3	-2
Cc1occc1-c1n[nH]c(=S)n1-c1ccccc1	8.7*	i	-5	-1	1	1
CCN1/C(=C/C=C/c2sc3ccccc3[n+]2CC)Sc2ccccc21	.	i	.	-16	-30	93*
COC(=O)c1ccc(CSc2ccc3nnc(-c4cccc(F)c4)n3n2)o1	8.4*	i	-3	-1	-8	8
Cc1ccc(C)c(NC(=S)Nc2cccc3cnccc23)c1	11*	i	0	-8	-9	9
CCOC(=O)C1CCN(C(=O)/C=C/c2ccccc2)CC1	-4	i	-3	11	3	2
COCCCn1c(C(=O)Nc2ccc3c(c2)OCO3)cc2c(=O)n3ccccc3nc21	0	.	-3	3	-14	7
O=C1Nc2ccccc2S/C1=C/Nc1cccc(Cl)c1	7.8*	i	-2	-1	9	-24
COc1cc(NCCCCCCCN)c2ncccc2c1	7.8*	i	2	-1	-25	-1
O=C(Oc1c(-c2ccccc2)c(=O)n2c3c(cccc13)CC2)c1ccccc1	-2	i	-2	-13	5	-10
COc1ccc(-c2c(C)nn3c(Cl)c(C)c(C)nc23)cc1	8.7*	i	-1	12	-1	-8
O=C(c1ccc(O)cc1)c1ccc(O)cc1O	-2	i	-2	8	-1	-5
CCN1C(=NCCc2cccs2)N[C@@H](c2cccs2)C(C(=O)OC)=C1C	0	i	1	-1	-6	-27
CC(C)OC(=O)c1cccc2c1C(=O)c1ccccc1-2	10*	i	-1	1	1	-4
COCCCN1C(=O)C(CC(=O)NCc2cccs2)CC(C(=O)N(C(C)C)C(C)C)=C1C (stereo unspecified)	.	i	.	.	.	.
CCN(CC)CCCNC(=O)c1cc(Cl)c(NC(=O)C2=C(C)OCCS2)cc1OC	11*	i	-2	-3	5	-9
CCc1nc(SCC(=O)O)c2c3c(sc2n1)COC(C)(C)C3	8.1*	i	-1	.	.	9
CC(=O)Nc1ccc(-c2nnc(SCC(=O)n3c4c(c5ccccc53)CCCC4)n2C)cc1	5	i	4	.	.	-16
SMILES	VIM-2 inh	Neddylation inh	IMP-1 inh	procasp3 activ	proCasp7 act	PolyA inhibitor
CCOC(=O)CC(=O)CSc1ccc2nnc(-c3ccc(F)cc3)n2n1	3	+	0	2	-4	-12
COc1cc(NC(C)CCCN)c2ncccc2c1 (stereo unspecified)	.	i	.	6	-5	7
O=C(Nc1ccc(S(=O)(=O)N2CCOCC2)cc1)c1ccc(S(=O)(=O)N2CCOCC2)cc1	0	i	-2	-5	-3	1
O=C(O)CCc1ccc(-c2ccc(F)cc2)n1CC(=O)O	-1	i	-1	-10	-8	6
Clc1cccc(Cl)c1C[n+]1ccc2ccccc2c1	1	i	-2	3	-2	-1
O=C(c1cc2nc(-c3ccccc3)cc(C(F)(F)F)n2n1)N1CCOCC1	-1	i	-6	4	1	7
Cc1ccc(-c2nc3ccccc3o2)cc1NC(=O)Cc1cccs1	-5	i	-1	-4	9	25
Cc1cc2oc(=O)c(CC(=O)NCCCN(C)C)c(C)c2c2occ(C(C)(C)C)c12	8.9*	.	1	2	-6	7
Cc1ccc2ccc3ccc(C)nc3c2n1	8.6*	i	0	-1	2	-6
Cc1nn2c(-c3cccc(NC(=O)c4ccco4)c3)nnc2c2ccccc12	9.8*	i	3	5	5	7
CCC(C)c1c(O)nc(SCC(=O)c2ccccc2)[nH]c1=O (stereo unspecified)	-1	i	4.7*	-11	-2	-6
COc1ccccc1-c1cc2nc(C)c(CCC(=O)NC(C)CCc3ccco3)c(C)n2n1 (stereo unspecified)	1	+	0	0	3	6
O=C(O)c1cc(N2C(=O)C=CC2=O)cc(N2C(=O)C=CC2=O)c1	.	i	.	.	.	.
COc1ccc(C(C(=O)Nc2c(C)cccc2C)n2c(=O)c(-c3ccccc3)nc3ccccc32)cc1 (stereo unspecified)	.	i	.	.	.	.
Cc1cc(Nc2ccc(F)cc2)n2nc(C)nc2n1	9.7*	i	2	4	5	26
Cn1c(NCCN2CCCC2)nc2cc(-c3ccsc3)sc2c1=O	.	i	.	.	.	.
COc1ccc([C@H](NC(=O)OC(C)(C)C)C(=O)OC(C)(C)C)cc1	.	i	.	8	4	.
CCC(C)c1c(O)nc(SCC(=O)Nc2ccccc2)[nH]c1=O (stereo unspecified)	-1	i	-2	0	6	-18
NNc1nc(Nc2ccccc2)nc(Nc2ccccc2)n1	-2	i	-3	-3	1	-29
O=C(Oc1c(-c2ccccc2)c(=O)n2c3c(cccc13)CC2)c1cccc([N+](=O)[O-])c1	0	i	-2	-5	-2	67*

Bioassay records as filed in PubChem BioAssay.
